Here are results for 6 molecules from ChEMBL document CHEMBL1781961, “Synthesis and in vitro antibacterial activity of 7-(3-alkoxyimino-4-amino-4-methylpiperidin-1-yl) fluoroquinolone derivatives” (Eur J Med Chem, 2011).

Data set [1] deals with Staphylococcus aureus. The experiment in a line: Antibacterial activity against 10^4 CFU methicillin-resistant Staphylococcus aureus 08-1 after 18 hrs by CLSI agar dilution method. The following applies: 08-1, 18 h. It counts as functional.
Data set [2] deals with Staphylococcus epidermidis. The experiment in a line: Antibacterial activity against 10^4 CFU methicillin-resistant Staphylococcus epidermidis 09-2 after 18 hrs by CLSI agar dilution method. The class given is functional. Particulars: 09-2, 18 h.
Data set [3] relates to Escherichia coli. Put plainly: Antibacterial activity against 10^4 CFU Escherichia coli ATCC 25922 after 18 hrs by CLSI agar dilution method. It counts as functional. Particulars: ATCC 25922, 18 h.
Data set [4] relates to Enterococcus faecalis. Put plainly: Antibacterial activity against 10^4 CFU Enterococcus faecalis 08-10 after 18 hrs by CLSI agar dilution method. It counts as functional. Particulars: 08-10, 18 h.
Data set [5] concerns Enterococcus faecium. Put plainly: Antibacterial activity against 10^4 CFU Enterococcus faecium 08-2 after 18 hrs by CLSI agar dilution method. The following applies: 08-2, 18 h. It counts as functional.
The test system of data set [6] is Enterococcus faecalis. The experiment in a line: Antibacterial activity against 10^4 CFU Enterococcus faecalis 08-12 after 18 hrs by CLSI agar dilution method. It counts as functional. The following applies: 08-12, 18 h.
The subject of data set [7] is Klebsiella pneumoniae. The experiment in a line: Antibacterial activity against 10^4 CFU Klebsiella pneumoniae 09-22 after 18 hrs by CLSI agar dilution method. The class given is functional. Particulars: 09-22, 18 h.
The subject of data set [8] is Staphylococcus aureus. Put plainly: Antibacterial activity against 10^4 CFU methicillin-sensitive Staphylococcus aureus 08-1 after 18 hrs by CLSI agar dilution method. The class given is functional. The following applies: 08-1, 18 h.
Data set [9] deals with Pseudomonas aeruginosa. Put plainly: Antibacterial activity against 10^4 CFU Pseudomonas aeruginosa 09-32 after 18 hrs by CLSI agar dilution method. The class given is functional. Particulars: 09-32, 18 h.
Data set [10] has as its system Enterococcus faecium. The experiment in a line: Antibacterial activity against 10^4 CFU Enterococcus faecium 06-7 after 18 hrs by CLSI agar dilution method. It counts as functional. The following applies: 06-7, 18 h.
The subject of data set [11] is Pseudomonas aeruginosa. Put plainly: Antibacterial activity against 10^4 CFU Pseudomonas aeruginosa ATCC 27853 after 18 hrs by CLSI agar dilution method. Particulars: ATCC 27853, 18 h. The class given is functional.
The test system of data set [12] is Staphylococcus epidermidis. The experiment in a line: Antibacterial activity against 10^4 CFU methicillin-sensitive Staphylococcus epidermidis 09-6 after 18 hrs by CLSI agar dilution method. The class given is functional. Particulars: 09-6, 18 h.
The test system of data set [13] is Klebsiella pneumoniae. The experiment in a line: Antibacterial activity against 10^4 CFU Klebsiella pneumoniae 09-23 after 18 hrs by CLSI agar dilution method. The class given is functional. Particulars: 09-23, 18 h.
Another data set deals with Streptococcus pneumoniae. Put plainly: Antibacterial activity against 10^4 CFU Streptococcus pneumoniae 08-4 after 18 hrs by CLSI agar dilution method. The class given is functional. Particulars: 08-4, 18 h.
The nature of data set [14]: Cytotoxicity against MDCK cells after 48 hrs by CPE assay. The following applies: dog. The class given is cell-based, Canis lupus familiaris. The gist of the method:
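MDCK cells kept in Minimum Essential Medium with Earle's salt plus 10% fetal bovine serum at 37 °C, 5% CO₂. […] Medium then replaced by assay medium with or without compound. After 48 h exposure, viability read by CPE assay. CC₅₀ calculated by Reed–Muench analysis.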

Data set [15] deals with Escherichia coli. The experiment in a line: Antibacterial activity against 10^4 CFU Escherichia coli 08-21 after 18 hrs by CLSI agar dilution method. The class given is functional. Particulars: 08-21, 18 h.
In data set [16] the test system is Staphylococcus aureus. The experiment in a line: Antibacterial activity against 10^4 CFU Staphylococcus aureus ATCC 25923 after 18 hrs by CLSI agar dilution method. The class given is functional. The following applies: ATCC 25923, 18 h.

In brackets after ≈: the same amount, converted by molar mass.

Turning to `CO/N=C1\CN(c2nc3c(cc2F)c(=O)c(C(=O)O)cn3C2CC2)CCC1(C)N` (configuration not stated), the minimum inhibitory concentration (MIC) in the data set on Staphylococcus aureus [1] stood at 0.25 µg/mL (≈ 0.62 µM); in [2], 0.25 µg/mL (≈ 0.62 µM); in the data set on Escherichia coli [3] it was 8 µg/mL (≈ 19.8 µM); with Enterococcus faecalis [4], 16 µg/mL (≈ 39.7 µM); in the data set with Enterococcus faecium [5], 64 µg/mL (≈ 159 µM); in the data set on Enterococcus faecalis [6] it was 16 µg/mL (≈ 39.7 µM). Besides, the minimal inhibitory concentration (MIC) is 16 µg/mL (≈ 39.7 µM) against Klebsiella pneumoniae [7]; 0.25 µg/mL (≈ 0.62 µM) in the data set with Staphylococcus aureus [8]; 16 µg/mL (≈ 39.7 µM) in the data set with Pseudomonas aeruginosa [9]; 16 µg/mL (≈ 39.7 µM) against Enterococcus faecium [10]; 4 µg/mL (≈ 9.92 µM) against Pseudomonas aeruginosa [11]; 0.25 µg/mL (≈ 0.62 µM) in [12]. The minimum inhibitory concentration (MIC) in the data set with Klebsiella pneumoniae [13] is 2 µg/mL (≈ 4.96 µM); against Streptococcus pneumoniae, 4 µg/mL (≈ 9.92 µM); with Escherichia coli [15], 16 µg/mL (≈ 39.7 µM); in the data set on Staphylococcus aureus [16], 0.25 µg/mL (≈ 0.62 µM). In [14], this molecule had a CC50 at 48 h of 77.4 µM.

For `CCO/N=C1\CN(c2nc3c(cc2F)c(=O)c(C(=O)O)cn3C2CC2)CCC1(C)N` (configuration not stated), the minimal inhibitory concentration (MIC) is 0.25 µg/mL (≈ 0.599 µM) against Staphylococcus aureus [1]; 0.25 µg/mL (≈ 0.599 µM) in data set [2]; 128 µg/mL (≈ 307 µM) against Escherichia coli [3]; above 128 µg/mL against Enterococcus faecalis [4]; above 128 µg/mL against Enterococcus faecium [5]; above 128 µg/mL against Enterococcus faecalis [6]. Besides, the minimum inhibitory concentration (MIC) with Klebsiella pneumoniae [7] was above 128 µg/mL; in the data set on Staphylococcus aureus [8] it was 0.25 µg/mL (≈ 0.599 µM); in the data set with Pseudomonas aeruginosa [9], 2 µg/mL (≈ 4.79 µM); with Enterococcus faecium [10], above 128 µg/mL; in the data set with Pseudomonas aeruginosa [11] it was 8 µg/mL (≈ 19.2 µM); in [12] it was 0.25 µg/mL (≈ 0.599 µM). In addition, the minimum inhibitory concentration (MIC) in the data set with Klebsiella pneumoniae [13] was above 128 µg/mL; in the data set on Streptococcus pneumoniae, 0.25 µg/mL (≈ 0.599 µM); with Escherichia coli [15] it was above 128 µg/mL; in the data set with Staphylococcus aureus [16] it was 0.125 µg/mL (≈ 0.299 µM). Further, the 50% cytotoxic concentration (CC50) at 48 h in [14] is 300 µM.

Turning to `CO/N=C1\CN(c2nc3c(cc2F)c(=O)c(C(=O)O)cn3-c2ccc(F)cc2F)CCC1(C)N` (configuration not stated), the minimal inhibitory concentration (MIC) against Staphylococcus aureus [1] is 0.25 µg/mL (≈ 0.526 µM); in data set [2], 0.25 µg/mL (≈ 0.526 µM); with Escherichia coli [3], 16 µg/mL (≈ 33.7 µM); against Enterococcus faecalis [4], 64 µg/mL (≈ 135 µM); against Enterococcus faecium [5], above 128 µg/mL; in the data set with Enterococcus faecalis [6], 64 µg/mL (≈ 135 µM). The MIC in the data set on Klebsiella pneumoniae [7] was 64 µg/mL (≈ 135 µM); in the data set with Staphylococcus aureus [8], 0.25 µg/mL (≈ 0.526 µM); with Pseudomonas aeruginosa [9], 0.25 µg/mL (≈ 0.526 µM); against Enterococcus faecium [10], above 128 µg/mL; against Pseudomonas aeruginosa [11], 4 µg/mL (≈ 8.41 µM); in data set [12], 0.25 µg/mL (≈ 0.526 µM). The MIC is 64 µg/mL (≈ 135 µM) in the data set on Klebsiella pneumoniae [13], 1 µg/mL (≈ 2.1 µM) against Streptococcus pneumoniae, above 128 µg/mL with Escherichia coli [15] and 0.25 µg/mL (≈ 0.526 µM) against Staphylococcus aureus [16]. For the same molecule, the CC50 at 48 h in data set [14] is 93 µM.

Regarding `CCO/N=C1\CN(c2nc3c(cc2F)c(=O)c(C(=O)O)cn3-c2ccc(F)cc2F)CCC1(C)N` (configuration not stated), the minimal inhibitory concentration (MIC) in the data set with Staphylococcus aureus [1] turned out to be 2 µg/mL (≈ 4.09 µM); in [2], 0.25 µg/mL (≈ 0.511 µM); with Escherichia coli [3], 16 µg/mL (≈ 32.7 µM); with Enterococcus faecalis [4], 8 µg/mL (≈ 16.3 µM); with Enterococcus faecium [5], 64 µg/mL (≈ 131 µM); in the data set on Enterococcus faecalis [6], 32 µg/mL (≈ 65.4 µM). Moreover, the minimal inhibitory concentration (MIC) is 32 µg/mL (≈ 65.4 µM) against Klebsiella pneumoniae [7]; 0.25 µg/mL (≈ 0.511 µM) in the data set on Staphylococcus aureus [8]; 0.5 µg/mL (≈ 1.02 µM) against Pseudomonas aeruginosa [9]; above 128 µg/mL against Enterococcus faecium [10]; 4 µg/mL (≈ 8.17 µM) in the data set on Pseudomonas aeruginosa [11]; 0.25 µg/mL (≈ 0.511 µM) in [12]. The MIC with Klebsiella pneumoniae [13] came to 32 µg/mL (≈ 65.4 µM); against Streptococcus pneumoniae it was 0.25 µg/mL (≈ 0.511 µM); against Escherichia coli [15], 32 µg/mL (≈ 65.4 µM); with Staphylococcus aureus [16] it was 0.25 µg/mL (≈ 0.511 µM). For the same molecule, it took 128 µM to reach half-maximal cytotoxicity in data set [14] (CC50 at 48 h).

For the molecule `CCn1cc(C(=O)O)c(=O)c2cc(F)c(N3CCC(C)(N)/C(=N/OC)C3)c(F)c21` (configuration not stated), the MIC is 0.25 µg/mL (≈ 0.612 µM) against Staphylococcus aureus [1]; 0.25 µg/mL (≈ 0.612 µM) in data set [2]; 128 µg/mL (≈ 313 µM) with Escherichia coli [3]; 32 µg/mL (≈ 78.4 µM) against Enterococcus faecalis [4]; above 128 µg/mL against Enterococcus faecium [5]; 64 µg/mL (≈ 157 µM) in the data set with Enterococcus faecalis [6]. Further, the minimal inhibitory concentration (MIC) against Klebsiella pneumoniae [7] is 32 µg/mL (≈ 78.4 µM); against Staphylococcus aureus [8], 0.25 µg/mL (≈ 0.612 µM); with Pseudomonas aeruginosa [9], 4 µg/mL (≈ 9.79 µM); in the data set on Enterococcus faecium [10], above 128 µg/mL; with Pseudomonas aeruginosa [11] it was 4 µg/mL (≈ 9.79 µM); in data set [12], 0.25 µg/mL (≈ 0.612 µM). In addition, the MIC in the data set with Klebsiella pneumoniae [13] was 64 µg/mL (≈ 157 µM); in the data set with Streptococcus pneumoniae it was 0.25 µg/mL (≈ 0.612 µM); in the data set with Escherichia coli [15], above 128 µg/mL; in the data set with Staphylococcus aureus [16] it was 0.5 µg/mL (≈ 1.22 µM). In data set [14], this molecule yielded a CC50 at 48 h of 433 µM.

With `CCO/N=C1\CN(c2c(F)cc3c(=O)c(C(=O)O)cn(CC)c3c2F)CCC1(C)N` (configuration not stated), the minimum inhibitory concentration (MIC) against Staphylococcus aureus [1] is 0.25 µg/mL (≈ 0.592 µM); in data set [2], 0.25 µg/mL (≈ 0.592 µM); against Escherichia coli [3] it was above 128 µg/mL; in the data set with Enterococcus faecalis [4], 4 µg/mL (≈ 9.47 µM); in the data set on Enterococcus faecium [5], above 128 µg/mL; against Enterococcus faecalis [6] it was above 128 µg/mL. Also, the MIC in the data set with Klebsiella pneumoniae [7] is above 128 µg/mL; with Staphylococcus aureus [8] it was 0.25 µg/mL (≈ 0.592 µM); against Pseudomonas aeruginosa [9] it was 64 µg/mL (≈ 152 µM); against Enterococcus faecium [10], above 128 µg/mL; against Pseudomonas aeruginosa [11], 4 µg/mL (≈ 9.47 µM); in data set [12], 0.25 µg/mL (≈ 0.592 µM). Further, the MIC with Klebsiella pneumoniae [13] is above 128 µg/mL; in the data set with Streptococcus pneumoniae, 0.25 µg/mL (≈ 0.592 µM); in the data set with Escherichia coli [15], above 128 µg/mL; in the data set with Staphylococcus aureus [16], 0.25 µg/mL (≈ 0.592 µM). In data set [14], this molecule gave a CC50 at 48 h of 592 µM.
